Results as given in ChEMBL document CHEMBL1124822, “(8 beta)-6-methylergoline amide derivatives as serotonin antagonists: N1-substituent effects on vascular 5HT2 receptor activity” (J Med Chem, 1990).

Each compound was assayed against Serotonin 2 (5-HT2) receptor (Rattus norvegicus) (UniProt P30994+P08909+P14842) (assay: Antagonistic activity against (5-hydroxytryptamine 2 receptor) serotonin-induced contractions in the rat jugular vein).
Assay type: functional
Outline: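 Isolated jugular vein segments mounted on two L-shaped needles, one tied to a transducer, in organ baths with 10 mL modified Krebs bicarbonate solution; 1-2 h equilibration. Control cumulative serotonin contraction curves were recorded, then the antagonist was incubated 1 h and the curves repeated, one antagonist concentration per tissue. K_B = [B]/(dose ratio − 1), using serotonin ED50 ratios; reported as −log K_B.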

Sequence of Serotonin 2 (5-HT2) receptor (Rattus norvegicus) (P08909 whole entry, looked up): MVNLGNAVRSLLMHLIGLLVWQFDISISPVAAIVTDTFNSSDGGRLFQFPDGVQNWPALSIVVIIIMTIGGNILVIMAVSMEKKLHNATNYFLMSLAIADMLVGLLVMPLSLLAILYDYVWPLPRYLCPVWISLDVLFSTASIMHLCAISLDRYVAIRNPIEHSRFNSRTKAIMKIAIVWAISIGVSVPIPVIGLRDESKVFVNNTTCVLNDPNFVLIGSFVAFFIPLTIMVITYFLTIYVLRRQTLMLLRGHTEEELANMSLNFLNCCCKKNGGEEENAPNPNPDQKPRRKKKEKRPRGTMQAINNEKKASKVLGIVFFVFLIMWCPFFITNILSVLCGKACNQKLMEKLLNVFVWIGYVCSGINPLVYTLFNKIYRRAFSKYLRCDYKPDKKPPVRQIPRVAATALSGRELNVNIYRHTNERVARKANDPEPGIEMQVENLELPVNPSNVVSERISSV
Sequence of Serotonin 2 (5-HT2) receptor (Rattus norvegicus) (P14842 whole entry, looked up): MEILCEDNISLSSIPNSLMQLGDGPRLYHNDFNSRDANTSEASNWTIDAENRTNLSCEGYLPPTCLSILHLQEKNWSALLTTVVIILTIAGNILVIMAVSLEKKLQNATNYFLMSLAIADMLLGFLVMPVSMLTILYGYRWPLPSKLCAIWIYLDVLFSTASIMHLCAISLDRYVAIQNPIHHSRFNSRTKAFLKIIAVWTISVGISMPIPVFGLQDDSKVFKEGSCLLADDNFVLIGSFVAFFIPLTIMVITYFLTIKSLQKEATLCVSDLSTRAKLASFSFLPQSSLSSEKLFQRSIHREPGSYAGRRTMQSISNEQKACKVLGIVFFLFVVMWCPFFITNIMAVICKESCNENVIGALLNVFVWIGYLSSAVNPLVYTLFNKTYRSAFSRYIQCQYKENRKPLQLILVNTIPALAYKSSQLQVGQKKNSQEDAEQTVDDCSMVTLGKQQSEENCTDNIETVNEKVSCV
Sequence of Serotonin 2 (5-HT2) receptor (Rattus norvegicus) (P30994 whole entry, looked up): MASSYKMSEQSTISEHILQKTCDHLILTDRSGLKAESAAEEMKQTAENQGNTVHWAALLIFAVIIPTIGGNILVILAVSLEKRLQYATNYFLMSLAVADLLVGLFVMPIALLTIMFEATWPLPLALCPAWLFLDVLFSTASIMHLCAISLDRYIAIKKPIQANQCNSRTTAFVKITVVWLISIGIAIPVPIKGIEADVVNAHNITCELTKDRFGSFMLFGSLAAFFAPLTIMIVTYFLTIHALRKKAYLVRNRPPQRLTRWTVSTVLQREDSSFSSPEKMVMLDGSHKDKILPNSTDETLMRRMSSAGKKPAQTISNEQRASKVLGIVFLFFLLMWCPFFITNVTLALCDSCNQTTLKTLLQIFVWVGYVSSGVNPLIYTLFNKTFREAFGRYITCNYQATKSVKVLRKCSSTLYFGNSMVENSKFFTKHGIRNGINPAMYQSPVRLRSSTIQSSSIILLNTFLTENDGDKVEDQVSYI

| Structure (SMILES) | -Log KB |
| --- | --- |
| COC1CCC(C(=O)N[C@@H]2C[C@@H]3c4cccc5c4c(cn5C(C)C)C[C@H]3N(C)C2)CC1 (stereo partly specified) | 9.64 |
| CCCCCCCCn1cc2c3c(cccc31)[C@H]1C[C@@H](C(=O)NC3CCCCC3)CN(C)[C@@H]1C2 | < 7 |
| CN1C[C@H](c2nnnn2C2CCCCC2)C[C@@H]2c3cccc4c3c(cn4C)C[C@H]21 | < 7 |
| C=CCn1cc2c3c(cccc31)[C@H]1C[C@@H](C(=O)NC3CCCCC3)CN(C)[C@@H]1C2 | 8.15 |
| CN1C[C@H](C(=O)NC2CCCCC2)C[C@@H]2c3cccc4[nH]cc(c34)C[C@H]21 | 9.24 |
| CN1C[C@H](C(=O)NC2CCCC2)C[C@@H]2c3cccc4c3c(cn4C)C[C@H]21 | 9.23 |
| CN1C[C@H](C(=O)NC2CCCCC2)C[C@@H]2c3cccc4c3c(cn4Cc3ccccc3)C[C@H]21 | < 7 |
| CCn1cc2c3c(cccc31)[C@H]1C[C@@H](C(=O)NC3CCCCC3)CN(C)[C@@H]1C2 | 9.25 |
| CCn1cc2c3c(cccc31)[C@H]1C[C@@H](C(=O)NC3CCCC3)CN(C)[C@@H]1C2 | 9.8 |
| CN1C[C@H](c2nnnn2C2CCCCC2)C[C@@H]2c3cccc4[nH]cc(c34)C[C@H]21 | < 6.52 |
| CN1C[C@H](CC(=O)NC2CCCCC2)C[C@@H]2c3cccc4[nH]cc(c34)C[C@H]21 | 8.05 |
| CCn1cc2c3c(cccc31)[C@H]1C[C@@H](NC(=O)C3CCC(OC)CC3)CN(C)[C@@H]1C2 (stereo partly specified) | 9.43 |
| COC1CCC(C(=O)N[C@@H]2C[C@@H]3c4cccc5c4c(cn5C)C[C@H]3N(C)C2)CC1 (stereo partly specified) | 8.71 |
| CN1C[C@H](C(=O)NC2CCCCC2)C[C@@H]2c3cccc4c3c(cn4C3CCCC3)C[C@H]21 | < 7 |
| CCCn1cc2c3c(cccc31)[C@H]1C[C@@H](C(=O)NC3CCCCC3)CN(C)[C@@H]1C2 | 8 |
| CC(C)n1cc2c3c(cccc31)[C@H]1C[C@@H](C(=O)NC3CCCCC3)CN(C)[C@@H]1C2 | 9.67 |

| Structure (SMILES) | -Log KB |
| --- | --- |
| CC(C)Cn1cc2c3c(cccc31)[C@H]1C[C@@H](C(=O)NC3CCCC3)CN(C)[C@@H]1C2 | < 7 |
| CN1C[C@H](C(N)=O)C[C@@H]2c3cccc4[nH]cc(c34)C[C@H]21 | 7 |
| CC(C)Cn1cc2c3c(cccc31)[C@H]1C[C@@H](C(=O)NC3CCCCC3)CN(C)[C@@H]1C2 | < 7 |
| CCC(CC)n1cc2c3c(cccc31)[C@H]1C[C@@H](C(=O)NC3CCCC3)CN(C)[C@@H]1C2 | 7.3 |
| CC(C)n1cc2c3c(cccc31)[C@H]1C[C@@H](C(N)=O)CN(C)[C@@H]1C2 | 8.7 |
| CN1C[C@H](CC(=O)NC2CCCCC2)C[C@@H]2c3cccc4c3c(cn4C)C[C@H]21 | 8.97 |
| CCC(CC)n1cc2c3c(cccc31)[C@H]1C[C@@H](C(=O)NC3CCCCC3)CN(C)[C@@H]1C2 | 7.8 |
| CCn1cc2c3c(cccc31)[C@H]1C[C@@H](C(N)=O)CN(C)[C@@H]1C2 | 8.44 |
| CC(C)n1cc2c3c(cccc31)[C@H]1C[C@@H](CC(=O)NC3CCCCC3)CN(C)[C@@H]1C2 | 8.88 |
| CN1C[C@H](C(=O)NC2CCCCC2)C[C@@H]2c3cccc4c3c(cn4C)C[C@H]21 | 9.7 |
| CC(C)n1cc2c3c(cccc31)[C@H]1C[C@@H](C(=O)NC3CCCC3)CN(C)[C@@H]1C2 | 10.3 |
| CN1C[C@H](C(=O)NC2CCCC2)C[C@@H]2c3cccc4[nH]cc(c34)C[C@H]21 | 8.87 |
| CN1C[C@H](C(N)=O)C[C@@H]2c3cccc4c3c(cn4C)C[C@H]21 | 7.81 |
| CCCCn1cc2c3c(cccc31)[C@H]1C[C@@H](C(=O)NC3CCCCC3)CN(C)[C@@H]1C2 | 7.5 |
| CC(C)n1cc2c3c(cccc31)[C@H]1C[C@@H](c3nnnn3C3CCCCC3)CN(C)[C@@H]1C2 | < 8 |
